Measured values from ChEMBL document CHEMBL1123472, “Long-acting dihydropyridine calcium antagonists. 1. 2-Alkoxymethyl derivatives incorporating basic substituents” (J Med Chem, 1986).

Tests used:
Cavia porcellus = species on record: Cavia porcellus; test: Negative inotropy measured as the concentration required to depress contraction in the isolated Langendorff-perfused guinea pig heart by 25%; type: functional
Method in brief: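 Hearts from male guinea pigs were Langendorff-perfused with Krebs-Henseleit solution at 37 °C. Force and rate of contraction were measured with a force transducer attached to the apex.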

[1] = In vitro calcium antagonist activity was assessed against calcium induced constriction of potassium-depolarized rat aorta; type: functional, tissue-based
Method in brief: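 Spirally cut rat aortic strips, one end fixed and the other on a force transducer, in modified Krebs-Henseleit with 45 mM K⁺ and no calcium. CaCl2 is added to a final 2 mM Ca²⁺ and the contraction tension is recorded. After draining, refilling and 45 min, the challenge is repeated with the compound in the saline. The concentration giving 50% reduction of the response is recorded.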

Canis familiaris [2] = test: Percent decrease in coronary vascular resistance in dogs after intravenous dosage of 1500 ug/kg compound; type: functional, Canis lupus familiaris
Method in brief: (§1)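 Given intravenously to instrumented, anesthetized dogs. Coronary blood flow was measured by hydrogen clearance. Coronary vascular resistance was derived as arterial blood pressure divided by coronary flow.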

Canis familiaris [3] = test: Percent decrease in coronary vascular resistance in dogs after intravenous dosage of 450 ug/kg compound; type: functional, Canis lupus familiaris; method in brief: as §1
Canis familiaris [4] = test: Percent decrease in coronary vascular resistance in dogs after intravenous dosage of 150 ug/kg compound
[5] = Compound was tested for the plasma half life in dogs; type: functional
[6] = Compound was tested for the volume of distribution in dogs; type: functional, organism-based
Rattus norvegicus = species on record: Rattus norvegicus; test: In vitro calcium antagonist activity was assessed against calcium induced constriction of potassium -depolarized rat aorta by 50%

| Compound | -Log IC25 (Cavia porcellus) | -Log IC50 [1] | also measured |
| --- | --- | --- | --- |
| CCO/C(O)=C1\C(COCCN(C)C)=NC(C)=C(C(=O)OC)C1c1cccc([N+](=O)[O-])c1 (stereo not given) | 7.1 | 8 | – |
| CCO/C(O)=C1\C(COCCNC)=NC(C)=C(C(=O)OC)C1c1ccccc1Cl (stereo not given) | 7.5 | 8.5 | Decrease (Canis familiaris [2]): 78.6%; Decrease (Canis familiaris [3]): 73.8%; Decrease (Canis familiaris [4]): 46.2% |
| CCO/C(O)=C1\C(COCCNC)=NC(C)=C(C(=O)OC)C1c1c(F)cccc1Cl (stereo not given) | 7.6 | 7.9 | – |
| CCO/C(O)=C1\C(COCCNC)=NC(C)=C(C(=O)OC)C1c1ccccc1C (stereo not given) | 7.2 | 7.2 | – |
| CCO/C(O)=C1\C(COCCN(C)C)=NC(C)=C(C(=O)OC)C1c1ccccc1Cl (stereo not given) | 7.5 | 8.1 | Decrease (Canis familiaris [2]): 74.7%; Decrease (Canis familiaris [3]): 68.9%; Decrease (Canis familiaris [4]): 64.8% |
| CCO/C(O)=C1\C(COCCN(C)C)=NC(C)=C(C(=O)OC)C1c1ccccc1C(F)(F)F (stereo not given) | 7.6 | 7.4 | – |
| CCO/C(O)=C1\C(COCCN2CCCC2)=NC(C)=C(C(=O)OC)C1c1ccccc1Cl (stereo not given) | 7.7 | 7.9 | – |
| COC(=O)C1=C(C)NC(C)=C(C(=O)OCCN(C)Cc2ccccc2)C1c1cccc([N+](=O)[O-])c1 (stereo not given) | – | – | Plasma half life [5]: 17 h; Vd [6]: 3.5 L/kg |
| CCO/C(O)=C1\C(COCCN2CCN(C(C)C)CC2)=NC(C)=C(C(=O)OC)C1c1ccccc1Cl (stereo not given) | 8 | 8.2 | – |
| CCO/C(O)=C1\C(COCCCN2CCN(C)CC2)=NC(C)=C(C(=O)OC)C1c1ccccc1Cl (stereo not given) | 8.2 | 8.4 | – |
| CCO/C(O)=C1\C(COCCN(C)C)=NC(C)=C(C(=O)OC)C1c1cccc2ccccc12 (stereo not given) | 7.7 | 7.1 | – |
| CCO/C(O)=C1\C(COCCN)=NC(C)=C(C(=O)OC)C1c1cccc(C(F)(F)F)c1Cl (stereo not given) | 7.3 | 8.5 | Decrease (Canis familiaris [2]): 81.7%; Decrease (Canis familiaris [3]): 75.7%; Decrease (Canis familiaris [4]): 52.6% |
| CCO/C(O)=C1\C(COCCN2CCN(c3ccc(F)cc3)CC2)=NC(C)=C(C(=O)OC)C1c1ccccc1Cl (stereo not given) | 7.3 | 7.9 | – |
| CCO/C(O)=C1\C(COCCN2CCOCC2)=NC(C)=C(C(=O)OC)C1c1ccccc1Cl (stereo not given) | 7.5 | 7.8 | – |
| CCO/C(O)=C1\C(COCCN2CCN(C)CC2)=NC(C)=C(C(=O)OC)C1c1ccccc1Cl (stereo not given) | 7.9 | 8 | – |
| CCO/C(O)=C1\C(COCCN)=NC(C)=C(C(=O)OC)C1c1ccccc1F (stereo not given) | 6.6 | 7.8 | – |
| CCO/C(O)=C1\C(COCCN2CCNCC2)=NC(C)=C(C(=O)OC)C1c1ccccc1Cl (stereo not given) | 7.4 | 6.8 | – |

| Compound | -Log IC25 (Cavia porcellus) | -Log IC50 [1] | also measured |
| --- | --- | --- | --- |
| CCO/C(O)=C1\C(COCCN)=NC(C)=C(C(=O)OC)C1c1ccc(Cl)cc1 (stereo not given) | 6 | 6 | – |
| CCO/C(O)=C1\C(COCCN(C)Cc2ccccc2)=NC(C)=C(C(=O)OC)C1c1ccccc1Cl (stereo not given) | 7.3 | 7.4 | – |
| CCO/C(O)=C1\C(COCCN(C)C)=NC(C)=C(C(=O)OC)C1c1ccncc1 (stereo not given) | 6 | 6.1 | – |
| CCO/C(O)=C1\C(COCCN2CCN(Cc3ccc(Cl)cc3)CC2)=NC(C)=C(C(=O)OC)C1c1ccccc1Cl (stereo not given) | 7.4 | 8 | – |
| CCOC(=O)C1=C(COCCN)NC(C)=C(C(=O)OC)C1c1ccccc1Cl (stereo in doubt; 17) [AMLODIPINE] | – | 8.1 | Decrease (Canis familiaris [2]): 76.9%; Decrease (Canis familiaris [3]): 69.5%; Decrease (Canis familiaris [4]): 35.4% |
| CCOC(=O)C1=C(COCCN)NC(C)=C(C(=O)OC)C1c1ccccc1Cl (stereo in doubt; 18) [AMLODIPINE] | – | 8.7 | – |
| CCO/C(O)=C1\C(COCCN2CCC(N(C)C)CC2)=NC(C)=C(C(=O)OC)C1c1ccccc1Cl (stereo not given) | 7.1 | 6.4 | – |
| CCOC(=O)C1=C(COCCN)NC(C)=C(C(=O)OC)C1c1ccccc1Cl (stereo in doubt; 19) [AMLODIPINE] | – | 5.8 | – |
| CCO/C(O)=C1\C(COCCN2CCN(CCN(CC)CC)CC2)=NC(C)=C(C(=O)OC)C1c1ccccc1Cl (stereo not given) | 7.1 | 6 | – |
| CCO/C(O)=C1\C(COCCN)=NC(C)=C(C(=O)OC)C1c1cccc(Cl)c1 (stereo not given) | 6.6 | 7.9 | – |
| CCO/C(O)=C1\C(COCCN)=NC(C)=C(C(=O)OC)C1c1cccc(Cl)c1Cl (stereo not given) | 6.6 | 7.9 | – |
| CCO/C(O)=C1\C(COCCN(C)C)=NC(C)=C(C(=O)OC)C1c1cccs1 (stereo not given) | 6.6 | 6.9 | – |
| COC(=O)C1=C(C)NC(C)=C(C(=O)OC)C1c1ccccc1[N+](=O)[O-] [NIFEDIPINE] | 7.5 | – | IC50 (Rattus norvegicus): 3.98 nM |
| CCO/C(O)=C1\C(COCCNC)=NC(C)=C(C(=O)OC)C1c1ccccc1OC (stereo not given) | 7.1 | 7.2 | – |
| CCO/C(O)=C1\C(COCCCN(C)C)=NC(C)=C(C(=O)OC)C1c1ccccc1Cl (stereo not given) | 8.6 | 8.6 | – |
| CCO/C(O)=C1\C(COCCN)=NC(C)=C(C(=O)OC)C1c1ccccc1 (stereo not given) | 6.2 | 6.8 | – |
